Activity calls are given as the source filed them. No cut-off for these calls is given here.
Columns and labels:
[1] = biological target: T1, G-protein coupled receptor 35 (Homo sapiens, UniProt Q9HC97); test: Agonist activity at human GPR35 receptor expressed in HT-29 cells assessed as reduction in dynamic mass redistribution response in presence of GPR35 antagonist ML-145 by DMR assay; type: functional, cell-based
[2] = biological target: T1, G-protein coupled receptor 35; test: Agonist activity at human GPR35 receptor expressed in HT-29 cells assessed as dynamic mass redistribution response by DMR assay; type: functional, cell-based
[3] = biological target: T1, G-protein coupled receptor 35; test: Agonist activity at human GPR35 receptor expressed in HT-29 cells assessed as desensitization of zaprinast-induced DMR response preincubated for 1 hr followed by zaprinast stimulation by DMR desensitization assay; type: functional, cell-based
[4] = biological target: Muscarinic acetylcholine receptor M3 (Homo sapiens) (UniProt P20309); test: Agonist activity at muscarinic M3 receptor (unknown origin) at 1 uM; type: functional
In short: (§1)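 Each receptor was expressed separately in its own cell line, and compounds were added at 1 μM. Cells were seeded on biosensor plates and grown overnight to a confluent monolayer. They were then washed, kept in Hank's balanced salt solution, and equilibrated 1 h in the reader. After a 2 min baseline, the label-free dynamic mass redistribution (DMR) response was recorded immediately after compound addition.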

[5] = biological target: T1, G-protein coupled receptor 35; test: Agonist activity at human GPR35 receptor expressed in CHO-K1 cells assessed as desensitization of zaprinast-induced DMR response preincubated for 1 hr followed by zaprinast stimulation by DMR desensitization assay; type: functional, cell-based
[6] = biological target: T1, G-protein coupled receptor 35; test: Agonist activity at human GPR35 receptor expressed in CHO-K1 cells assessed as dynamic mass redistribution response by DMR assay; type: functional, cell-based
[7] = biological target: Histamine H1 receptor (Homo sapiens) (UniProt P35367); test: Agonist activity at histamine H1 receptor receptor (unknown origin) at 1 uM
[8] = biological target: D(2) dopamine receptor (Homo sapiens) (UniProt P14416); test: Agonist activity at dopamine D2 receptor (unknown origin) at 1 uM; type: functional; in short: as §1
[9] = biological target: Mu-type opioid receptor (Homo sapiens) (UniProt P35372); test: Agonist activity at mu-opioid receptor (unknown origin) at 1 uM; type: functional; in short: as §1
[10] = biological target: T2, Free fatty acid receptor 4 (Homo sapiens) (UniProt Q5NUL3); test: Agonist activity at FFA4 receptor (unknown origin) at 1 uM; type: functional; in short: as §1
T2 sequence (whole entry): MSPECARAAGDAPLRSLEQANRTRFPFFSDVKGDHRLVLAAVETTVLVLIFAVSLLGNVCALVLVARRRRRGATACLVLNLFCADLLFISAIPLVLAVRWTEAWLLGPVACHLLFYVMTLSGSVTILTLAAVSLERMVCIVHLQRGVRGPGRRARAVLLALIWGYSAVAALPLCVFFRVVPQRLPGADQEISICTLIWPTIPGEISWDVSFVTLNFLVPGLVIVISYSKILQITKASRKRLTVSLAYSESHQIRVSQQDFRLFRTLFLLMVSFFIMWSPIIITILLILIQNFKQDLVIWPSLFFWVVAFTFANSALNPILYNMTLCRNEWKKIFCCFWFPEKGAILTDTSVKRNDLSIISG

[11] = biological target: T1, G-protein coupled receptor 35; test: Agonist activity at human GPR35 receptor expressed in HEK293T cells co-expressing beta-arrestin2 assessed as induction of beta-arrestin2 recruitment by BRET assay; type: functional, cell-based

Mu-type opioid receptor (Homo sapiens), sequence (P35372 whole entry): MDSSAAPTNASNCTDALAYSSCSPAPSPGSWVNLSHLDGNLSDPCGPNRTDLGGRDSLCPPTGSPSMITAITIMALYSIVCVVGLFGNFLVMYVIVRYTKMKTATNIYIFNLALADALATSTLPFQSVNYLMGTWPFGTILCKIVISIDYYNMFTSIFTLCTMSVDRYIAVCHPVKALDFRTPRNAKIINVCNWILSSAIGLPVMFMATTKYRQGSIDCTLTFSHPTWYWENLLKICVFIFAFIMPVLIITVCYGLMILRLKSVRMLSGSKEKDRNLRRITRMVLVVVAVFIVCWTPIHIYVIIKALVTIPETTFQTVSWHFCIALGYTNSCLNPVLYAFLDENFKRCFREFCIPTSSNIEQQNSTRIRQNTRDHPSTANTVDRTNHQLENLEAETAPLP
T1 sequence (Q9HC97 whole entry): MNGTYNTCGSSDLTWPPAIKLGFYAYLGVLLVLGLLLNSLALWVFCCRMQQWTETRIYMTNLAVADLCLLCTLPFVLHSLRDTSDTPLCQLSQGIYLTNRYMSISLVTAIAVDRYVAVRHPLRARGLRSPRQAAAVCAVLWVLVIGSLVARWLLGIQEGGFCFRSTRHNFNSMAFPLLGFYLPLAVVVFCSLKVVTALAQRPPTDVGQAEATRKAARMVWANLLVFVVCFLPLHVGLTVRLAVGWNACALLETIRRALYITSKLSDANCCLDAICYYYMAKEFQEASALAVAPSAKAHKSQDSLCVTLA
Muscarinic acetylcholine receptor M3 (Homo sapiens), sequence (P20309 whole entry, looked up): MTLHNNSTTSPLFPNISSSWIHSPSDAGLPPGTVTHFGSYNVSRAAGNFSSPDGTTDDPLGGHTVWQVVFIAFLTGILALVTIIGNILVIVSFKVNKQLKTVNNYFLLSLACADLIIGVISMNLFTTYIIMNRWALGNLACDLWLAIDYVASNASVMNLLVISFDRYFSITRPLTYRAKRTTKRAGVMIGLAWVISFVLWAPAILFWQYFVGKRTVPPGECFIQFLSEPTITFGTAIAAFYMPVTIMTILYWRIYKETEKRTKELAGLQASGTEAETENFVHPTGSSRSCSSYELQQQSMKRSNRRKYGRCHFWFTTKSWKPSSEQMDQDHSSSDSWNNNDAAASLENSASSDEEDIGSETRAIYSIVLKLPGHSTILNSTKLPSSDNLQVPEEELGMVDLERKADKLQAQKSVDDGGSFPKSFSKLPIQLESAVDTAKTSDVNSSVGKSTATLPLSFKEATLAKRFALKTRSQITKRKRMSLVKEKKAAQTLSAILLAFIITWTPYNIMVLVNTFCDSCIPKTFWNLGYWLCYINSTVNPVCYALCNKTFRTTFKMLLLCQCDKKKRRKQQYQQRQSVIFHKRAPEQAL
Histamine H1 receptor (Homo sapiens), sequence (P35367 whole entry, looked up): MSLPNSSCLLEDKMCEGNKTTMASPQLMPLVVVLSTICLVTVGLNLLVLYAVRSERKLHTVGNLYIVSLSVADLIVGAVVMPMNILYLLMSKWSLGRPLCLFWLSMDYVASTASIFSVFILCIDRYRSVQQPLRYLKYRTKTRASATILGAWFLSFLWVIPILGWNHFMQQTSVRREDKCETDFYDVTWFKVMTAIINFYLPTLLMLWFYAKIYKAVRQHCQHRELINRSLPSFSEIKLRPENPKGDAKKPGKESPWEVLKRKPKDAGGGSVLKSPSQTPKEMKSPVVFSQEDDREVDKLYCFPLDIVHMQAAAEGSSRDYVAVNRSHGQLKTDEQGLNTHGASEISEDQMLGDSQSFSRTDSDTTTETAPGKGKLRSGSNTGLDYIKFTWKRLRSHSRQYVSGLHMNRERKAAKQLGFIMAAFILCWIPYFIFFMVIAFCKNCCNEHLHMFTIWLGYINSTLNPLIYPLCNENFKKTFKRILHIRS
D(2) dopamine receptor (Homo sapiens), sequence (P14416 whole entry): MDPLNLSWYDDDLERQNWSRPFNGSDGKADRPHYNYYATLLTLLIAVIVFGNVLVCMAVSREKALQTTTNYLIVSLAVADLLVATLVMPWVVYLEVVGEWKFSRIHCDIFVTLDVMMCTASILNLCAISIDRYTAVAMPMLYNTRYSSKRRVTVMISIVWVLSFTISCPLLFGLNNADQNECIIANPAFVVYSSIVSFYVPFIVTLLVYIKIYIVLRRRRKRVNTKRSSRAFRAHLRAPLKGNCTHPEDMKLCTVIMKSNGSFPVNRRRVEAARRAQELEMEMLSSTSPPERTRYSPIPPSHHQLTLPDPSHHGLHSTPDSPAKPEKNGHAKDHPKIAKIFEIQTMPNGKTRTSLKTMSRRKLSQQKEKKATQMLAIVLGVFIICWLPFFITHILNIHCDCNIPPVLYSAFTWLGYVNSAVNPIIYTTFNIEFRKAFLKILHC

| Structure (SMILES) | IC50 [1] [nM] | EC50 [2] [nM] | Activity [4] | EC50 [6] [nM] | Activity [7] | Activity [8] | Activity [9] | Activity [10] | EC50 [11] [nM] | IC50 [3] [nM] | IC50 [5] [nM] |
| --- | --- | --- | --- | --- | --- | --- | --- | --- | --- | --- | --- |
| O=C(O)c1cc2c(oc1=O)c(-c1ccc(F)cc1)cc1cc(C(=O)O)c(=O)oc12 | 1030 | 33 | – | – | – | – | – | – | – | – | – |
| COc1cccc(-c2cc3cc(C(=O)O)c(=O)oc3cc2O)c1 | 2260 | 1600 | – | – | – | – | – | – | – | 1380 | – |
| CCCOc1ccccc1-c1nc2[nH]nnc2c(=O)[nH]1 | – | – | – | – | – | inactive | inactive | inactive | – | – | – |
| Cc1c2oc(=O)c(C(=O)O)cc2cc2cc(C(=O)O)c(=O)oc12 | 350 | 140 | – | – | – | – | – | – | – | 42 | – |
| CCCCc1cc2c(=O)cc(C(=O)O)[nH]c2c2c(=O)cc(C(=O)O)[nH]c12 [BUFROLIN] | – | – | – | – | – | – | – | – | 13 | – | – |
| O=C(O)c1cc2c(oc1=O)c(Br)cc1cc(-c3nnn[nH]3)c(=O)oc12 | 830 | 18 | inactive | 25.9 | inactive | inactive | inactive | inactive | – | 18 | 15.9 |
| Cc1c2nc(C(=O)O)cc(Cl)c2cc2c(Cl)cc(C(=O)O)nc12 | 2530 | 54 | inactive | 5.08 | inactive | inactive | inactive | inactive | – | 15 | 3.52 |
| COc1ccc(-c2cc3cc(C(=O)O)c(=O)oc3c3cc(C(=O)O)c(=O)oc23)cc1 | 470 | 20 | inactive | 6.93 | inactive | inactive | inactive | inactive | – | 7 | 2.45 |
| Cc1c2[nH]c(C(=O)O)cc(=O)c2cc2c(=O)cc(C(=O)O)[nH]c12 | 789 | 8 | inactive | 1.08 | inactive | inactive | inactive | inactive | – | 2 | 0.74 |
| O=C(O)c1cc(C(=O)O)c2c(n1)C(=O)C(=O)c1cc(C(=O)O)[nH]c1-2 [PYRROLOQUINOLINE QUINONE] | 582 | 71 | – | – | – | – | – | – | – | 30 | – |

Continued by falling IC50 [1], values first:

| IC50 [1] [nM] | EC50 [2] [nM] | Activity [4] | EC50 [6] [nM] | Activity [7] | Activity [8] | Activity [9] | Activity [10] | EC50 [11] [nM] | Structure (SMILES) | IC50 [3] [nM] | IC50 [5] [nM] |
| --- | --- | --- | --- | --- | --- | --- | --- | --- | --- | --- | --- |
| 282 | 100 | inactive | 8.13 | inactive | inactive | inactive | inactive | – | COc1cc(C(=O)O)nc2c(C)c3nc(C(=O)O)cc(OC)c3cc12 | 65 | 6.11 |
| 170 | 15 | – | – | – | – | – | – | – | COc1cccc(-c2cc3cc(C(=O)O)c(=O)oc3c3cc(C(=O)O)c(=O)oc23)c1 | 3 | – |
| 160 | 2880 | – | – | – | – | – | – | – | O=C(O)c1cc2cc(-c3cccs3)c(O)cc2oc1=O | 1450 | – |
| 130 | – | – | – | – | – | – | – | – | O=C(O)c1cc2cc(Br)c(O)cc2oc1=O | – | – |
| 120 | 23900 | – | – | – | – | – | – | – | COc1ccccc1-c1cc2cc(C(=O)O)c(=O)oc2cc1O | 17600 | – |

— ChEMBL document CHEMBL4834401, “Structure-Activity Relationship Studies of Coumarin-like Diacid Derivatives as Human G Protein-Coupled Receptor-35 (hGPR35) Agonists and a Consequent New Design Principle” (J Med Chem, 2021)
